Test system: Fibroblast
Experiment: Multiplex assay against human fibroblast
Assay type: toxicity, cell-based
Summary of the method: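 Four dyes were applied at seeding to live cells: Hoechst33342, BioTracker Green Microtubule Cytoskeleton Dye, MitoTracker Red and Annexin V Alexa Fluor 680. Imaging after compound addition used a CQ1 microscope at 37°C and 5% CO2. CellPathfinder machine-learning gating then sorted cells into Hoechst high-intensity objects or normal cells, normal cells into healthy, pyknosed or fragmented nuclei, and pyknosed cells into mitotic or apoptotic, with tubulin, mitochondrial-mass and membrane-permeability phenotypes given as per cents of healthy-nucleus cells.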

[1] = 12 h, 1 µM, compound concentration 1 uM, replicate 1
[2] = 12 h, 1 µM, compound concentration 1 uM, replicate 2
[3] = 12 h, 10 µM, compound concentration 10 uM, replicate 1
[4] = 12 h, 10 µM, compound concentration 10 uM, replicate 2
[5] = 24 h, 1 µM, compound concentration 1 uM, replicate 1
[6] = 24 h, 1 µM, compound concentration 1 uM, replicate 2
[7] = 24 h, 10 µM, compound concentration 10 uM, replicate 1
[8] = 24 h, 10 µM, compound concentration 10 uM, replicate 2
[9] = 48 h, 1 µM, compound concentration 1 uM, replicate 1
[10] = 48 h, 1 µM, compound concentration 1 uM, replicate 2
[11] = 48 h, 10 µM, compound concentration 10 uM, replicate 1
[12] = 48 h, 10 µM, compound concentration 10 uM, replicate 2

Which “Population Apoptotic (%)” value [1] does the source give for `CN[C@@H](C)C(=O)N[C@H](C(=O)N1CCC[C@H]1C(=O)Nc1snnc1-c1ccccc1)C1CCCCC1` [GDC-0152] here?
Its value is 70%.

And the “Population Fragmented Nuclei (%)” value [1]?
Its value is 14%.

And the “Population Healthy Nuclei (%)” value [1]?
Its value is 68%.

And the “Population Hoechst High Intensity Objects (%)” value [1]?
The value was 4%.

And the “Population Membrane Permeable-Phenotype (%)” value [1]?
The value was 1%.

What about the “Population Mitochondria Different-Phenotype (%)” value [1] of the same molecule?
Its value is 6%.

And the “Population Mitotic Cells (%)” value [1]?
Its value is 30%.

And the “Population Normal (%)” value [1]?
Its value is 95%.

What about the “Population Pyknosed Nuclei (%)” value [1] of the same molecule?
Its value is 16%.

What about the “Population Tubulin-Different-Phenotype (%)” value [1] of the same molecule?
The value was 38%.

And the “Total Cell Count” value [1]?
The value was 127.

What about the “Population Apoptotic (%)” value [2] of the same molecule?
Its value is 33%.

And the “Population Fragmented Nuclei (%)” value [2]?
Its value is 16%.

What about the “Population Healthy Nuclei (%)” value [2] of the same molecule?
Its value is 56%.

And the “Population Hoechst High Intensity Objects (%)” value [2]?
Its value is 6%.

And the “Population Membrane Permeable-Phenotype (%)” value [2]?
Its value is 6%.

What about the “Population Mitochondria Different-Phenotype (%)” value [2] of the same molecule?
The value was 9%.

And the “Population Mitotic Cells (%)” value [2]?
The value was 66%.

What about the “Population Normal (%)” value [2] of the same molecule?
Its value is 93%.

What about the “Population Pyknosed Nuclei (%)” value [2] of the same molecule?
The value was 26%.

What about the “Population Tubulin-Different-Phenotype (%)” value [2] of the same molecule?
Its value is 62%.

And the “Total Cell Count” value [2]?
The value was 121.

What about the “Population Apoptotic (%)” value [3] of the same molecule?
The value was 38%.

And the “Population Fragmented Nuclei (%)” value [3]?
The value was 17%.

What about the “Population Healthy Nuclei (%)” value [3] of the same molecule?
The value was 59%.

What about the “Population Hoechst High Intensity Objects (%)” value [3] of the same molecule?
Its value is 6%.

What about the “Population Membrane Permeable-Phenotype (%)” value [3] of the same molecule?
The value was 0%.

What about the “Population Mitochondria Different-Phenotype (%)” value [3] of the same molecule?
The value was 13%.

And the “Population Mitotic Cells (%)” value [3]?
Its value is 61%.

What about the “Population Normal (%)” value [3] of the same molecule?
Its value is 93%.

What about the “Population Pyknosed Nuclei (%)” value [3] of the same molecule?
Its value is 22%.

What about the “Population Tubulin-Different-Phenotype (%)” value [3] of the same molecule?
Its value is 80%.

What about the “Total Cell Count” value [3] of the same molecule?
Its value is 144.

What about the “Population Apoptotic (%)” value [4] of the same molecule?
Its value is 24%.

What about the “Population Fragmented Nuclei (%)” value [4] of the same molecule?
Its value is 26%.

And the “Population Healthy Nuclei (%)” value [4]?
The value was 34%.

What about the “Population Hoechst High Intensity Objects (%)” value [4] of the same molecule?
Its value is 10%.

What about the “Population Mitochondria Different-Phenotype (%)” value [4] of the same molecule?
The value was 10%.

What about the “Population Mitotic Cells (%)” value [4] of the same molecule?
The value was 75%.

What about the “Population Normal (%)” value [4] of the same molecule?
Its value is 90%.

What about the “Population Pyknosed Nuclei (%)” value [4] of the same molecule?
The value was 39%.

What about the “Population Tubulin-Different-Phenotype (%)” value [4] of the same molecule?
The value was 65%.

What about the “Total Cell Count” value [4] of the same molecule?
The value was 150.

And the “Population Apoptotic (%)” value [5]?
Its value is 60%.

And the “Population Fragmented Nuclei (%)” value [5]?
The value was 20%.

What about the “Population Healthy Nuclei (%)” value [5] of the same molecule?
The value was 63%.

And the “Population Hoechst High Intensity Objects (%)” value [5]?
The value was 2%.

What about the “Population Membrane Permeable-Phenotype (%)” value [5] of the same molecule?
The value was 1%.

And the “Population Mitochondria Different-Phenotype (%)” value [5]?
Its value is 1%.

What about the “Population Mitotic Cells (%)” value [5] of the same molecule?
The value was 40%.

What about the “Population Normal (%)” value [5] of the same molecule?
Its value is 97%.

And the “Population Pyknosed Nuclei (%)” value [5]?
The value was 16%.

And the “Population Tubulin-Different-Phenotype (%)” value [5]?
The value was 30%.

What about the “Total Cell Count” value [5] of the same molecule?
Its value is 123.

What about the “Population Apoptotic (%)” value [6] of the same molecule?
Its value is 37%.

And the “Population Fragmented Nuclei (%)” value [6]?
Its value is 22%.

What about the “Population Healthy Nuclei (%)” value [6] of the same molecule?
The value was 55%.

And the “Population Hoechst High Intensity Objects (%)” value [6]?
Its value is 9%.

And the “Population Membrane Permeable-Phenotype (%)” value [6]?
The value was 2%.

And the “Population Mitochondria Different-Phenotype (%)” value [6]?
The value was 11%.

And the “Population Mitotic Cells (%)” value [6]?
The value was 62%.

What about the “Population Normal (%)” value [6] of the same molecule?
The value was 90%.

What about the “Population Pyknosed Nuclei (%)” value [6] of the same molecule?
Its value is 22%.

What about the “Population Tubulin-Different-Phenotype (%)” value [6] of the same molecule?
Its value is 61%.

And the “Total Cell Count” value [6]?
The value was 133.

What about the “Population Apoptotic (%)” value [7] of the same molecule?
Its value is 67%.

And the “Population Fragmented Nuclei (%)” value [7]?
Its value is 14%.

What about the “Population Healthy Nuclei (%)” value [7] of the same molecule?
The value was 58%.

What about the “Population Hoechst High Intensity Objects (%)” value [7] of the same molecule?
The value was 5%.

What about the “Population Membrane Permeable-Phenotype (%)” value [7] of the same molecule?
The value was 0%.

What about the “Population Mitochondria Different-Phenotype (%)” value [7] of the same molecule?
Its value is 21%.

What about the “Population Mitotic Cells (%)” value [7] of the same molecule?
Its value is 32%.

And the “Population Normal (%)” value [7]?
The value was 94%.

And the “Population Pyknosed Nuclei (%)” value [7]?
Its value is 26%.

And the “Population Tubulin-Different-Phenotype (%)” value [7]?
The value was 83%.

And the “Total Cell Count” value [7]?
The value was 135.

And the “Population Apoptotic (%)” value [8]?
Its value is 41%.

What about the “Population Fragmented Nuclei (%)” value [8] of the same molecule?
The value was 33%.

What about the “Population Healthy Nuclei (%)” value [8] of the same molecule?
The value was 34%.

And the “Population Hoechst High Intensity Objects (%)” value [8]?
The value was 8%.

What about the “Population Membrane Permeable-Phenotype (%)” value [8] of the same molecule?
Its value is 16%.

And the “Population Mitochondria Different-Phenotype (%)” value [8]?
The value was 22%.

What about the “Population Mitotic Cells (%)” value [8] of the same molecule?
Its value is 58%.

What about the “Population Normal (%)” value [8] of the same molecule?
Its value is 91%.

What about the “Population Pyknosed Nuclei (%)” value [8] of the same molecule?
Its value is 31%.

What about the “Population Tubulin-Different-Phenotype (%)” value [8] of the same molecule?
The value was 68%.

And the “Total Cell Count” value [8]?
The value was 157.

And the “Population Apoptotic (%)” value [9]?
The value was 47%.

And the “Population Fragmented Nuclei (%)” value [9]?
The value was 23%.

And the “Population Healthy Nuclei (%)” value [9]?
Its value is 60%.

And the “Population Hoechst High Intensity Objects (%)” value [9]?
Its value is 1%.

And the “Population Membrane Permeable-Phenotype (%)” value [9]?
The value was 0%.

What about the “Population Mitochondria Different-Phenotype (%)” value [9] of the same molecule?
The value was 1%.

What about the “Population Mitotic Cells (%)” value [9] of the same molecule?
Its value is 52%.

And the “Population Normal (%)” value [9]?
Its value is 98%.

And the “Population Pyknosed Nuclei (%)” value [9]?
The value was 16%.

And the “Population Tubulin-Different-Phenotype (%)” value [9]?
Its value is 48%.

And the “Total Cell Count” value [9]?
The value was 132.

And the “Population Apoptotic (%)” value [10]?
Its value is 57%.

What about the “Population Fragmented Nuclei (%)” value [10] of the same molecule?
The value was 38%.

What about the “Population Healthy Nuclei (%)” value [10] of the same molecule?
Its value is 44%.

What about the “Population Hoechst High Intensity Objects (%)” value [10] of the same molecule?
The value was 5%.

What about the “Population Membrane Permeable-Phenotype (%)” value [10] of the same molecule?
Its value is 2%.

And the “Population Mitochondria Different-Phenotype (%)” value [10]?
The value was 14%.

And the “Population Mitotic Cells (%)” value [10]?
Its value is 42%.

What about the “Population Normal (%)” value [10] of the same molecule?
Its value is 94%.

What about the “Population Pyknosed Nuclei (%)” value [10] of the same molecule?
Its value is 17%.

What about the “Population Tubulin-Different-Phenotype (%)” value [10] of the same molecule?
The value was 67%.

What about the “Total Cell Count” value [10] of the same molecule?
Its value is 159.

And the “Population Apoptotic (%)” value [11]?
Its value is 76%.

What about the “Population Fragmented Nuclei (%)” value [11] of the same molecule?
Its value is 23%.

And the “Population Healthy Nuclei (%)” value [11]?
The value was 45%.

What about the “Population Hoechst High Intensity Objects (%)” value [11] of the same molecule?
The value was 6%.

And the “Population Membrane Permeable-Phenotype (%)” value [11]?
Its value is 0%.

And the “Population Mitochondria Different-Phenotype (%)” value [11]?
The value was 22%.

And the “Population Mitotic Cells (%)” value [11]?
The value was 23%.

And the “Population Normal (%)” value [11]?
The value was 93%.

What about the “Population Pyknosed Nuclei (%)” value [11] of the same molecule?
Its value is 31%.

What about the “Population Tubulin-Different-Phenotype (%)” value [11] of the same molecule?
The value was 81%.

And the “Total Cell Count” value [11]?
The value was 145.

What about the “Population Apoptotic (%)” value [12] of the same molecule?
Its value is 44%.

And the “Population Fragmented Nuclei (%)” value [12]?
Its value is 39%.

And the “Population Healthy Nuclei (%)” value [12]?
Its value is 42%.

And the “Population Membrane Permeable-Phenotype (%)” value [12]?
Its value is 19%.

What about the “Population Mitochondria Different-Phenotype (%)” value [12] of the same molecule?
The value was 17%.

What about the “Population Mitotic Cells (%)” value [12] of the same molecule?
The value was 55%.

And the “Population Pyknosed Nuclei (%)” value [12]?
Its value is 18%.

What about the “Population Tubulin-Different-Phenotype (%)” value [12] of the same molecule?
The value was 88%.

What about the “Total Cell Count” value [12] of the same molecule?
Its value is 159.

From ChEMBL document CHEMBL5058577, “EUbOPEN Chemogenomics Library 2 (Multiplex)” (2022)
